Active and inactive are the calls of the source. The calls are words filed in the database; no cut-off is given here.

Assay [1] relates to Mus musculus. As to the kind of experiment: Anticonvulsant activity in Swiss Albino mouse at 300 mg/kg, ip after 0.5 hr by MES test. On the set-up: dose 300 mg/kg. The assay is classed as functional, organism-based. In a few lines:
(§1)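 Mice (Swiss, 20-25 g) given i.p. doses of 30, 100 and 300 mg/kg under ADD program protocols, three per group, examined at 0.5 and 4 h in MES, scPTZ, scSTY or scPIC seizure tests. Value is the minimum dose protecting half or more of the mice.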

Assay [2] has as its system Mus musculus. The assay is described as follows: Anticonvulsant activity in Swiss Albino mouse at 300 mg/kg, ip after 4 hrs by MES test. The assay is classed as functional, organism-based. Also noted: dose 300 mg/kg. In a few lines: as §1
Assay [3] has as its system Mus musculus. As to the kind of experiment: Anticonvulsant activity in Swiss Albino mouse at 300 mg/kg, ip after 0.5 hr by scPTZ test. The assay is classed as functional, organism-based. On the set-up: dose 300 mg/kg. A digest of the protocol: as §1
The test system of assay [4] is Mus musculus. The assay is described as follows: Anticonvulsant activity in Swiss Albino mouse at 300 mg/kg, ip after 0.5 hr by scSTY test. Format: functional, organism-based. Also noted: dose 300 mg/kg. A digest of the protocol: as §1
Assay [5] deals with Mus musculus. The assay is described as follows: Anticonvulsant activity in Swiss Albino mouse at 300 mg/kg, ip after 4 hrs by scSTY test. Format: functional, organism-based. Also noted: dose 300 mg/kg. A digest of the protocol:
as §1

For assay [6], the system named is Mus musculus. The assay is described as follows: Anticonvulsant activity in Swiss Albino mouse at 300 mg/kg, ip after 0.5 hr by scPIC test. Format: functional, organism-based. On the set-up: dose 300 mg/kg. A digest of the protocol: as §1
For assay [7], the system named is Mus musculus. As to the kind of experiment: Anticonvulsant activity in Swiss Albino mouse at 300 mg/kg, ip after 4 hrs by scPIC test. Also noted: dose 300 mg/kg. Format: functional, organism-based. A digest of the protocol:
as §1

Assay [8] relates to Mus musculus. As to the kind of experiment: Neurotoxicity in Swiss Albino mouse at 300 mg/kg, ip after 0.5 hr by rotarod test. Format: functional, organism-based. Also noted: dose 300 mg/kg. In a few lines:
(§2)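 Swiss mice (20-25 g) are trained on an accelerating rotorod (10 rpm, 3.2 cm rod), then injected i.p. at 30, 100 or 300 mg/kg, with three per group. Neurotoxicity means failure to keep equilibrium for at least 1 min in each of three trials, checked at 0.5 and 4 h. The value reported is the minimum dose affecting half or more of the mice.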

Assay [9] deals with Mus musculus. The assay is described as follows: Neurotoxicity in Swiss Albino mouse at 300 mg/kg, ip after 4 hrs by rotarod test. The assay is classed as functional, organism-based. Also noted: dose 300 mg/kg. In a few lines: as §2
Assay [10] concerns Mus musculus. The assay is described as follows: Analgesic activity in Swiss Albino mouse assessed as number of acetic acid-induced writhing per 30 min after 100 mg/kg, ip. Format: functional. To be noted: route intraperitoneal. In a few lines: (§3)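 Mice in groups of six dosed i.p. at 100 mg/kg, controls receiving 30% v/v PEG 400 in water. Writhing induced by i.p. 0.1 mL of 3% v/v acetic acid 1 h after drug. Writhes (abdominal stretch with at least one hind limb extended) counted over 30 min; % inhibition calculated. Mean ± SEM, Student's t test.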

Assay [11] relates to Mus musculus. As to the kind of experiment: Analgesic activity in Swiss Albino mouse assessed as inhibition of acetic acid-induced writhing responses at 100 mg/kg, ip. To be noted: route intraperitoneal. Format: functional. In a few lines:
as §3

Assay [12] concerns Rattus norvegicus. The assay is described as follows: Anti-cold allodynia effect in Sprague-Dawley rat CCI model assessed as duration of paw withdrawal 100 mg/kg, ip after 2 hr. To be noted: route intraperitoneal. The assay is classed as functional. A digest of the protocol:
(§4)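 CCI by sciatic nerve ligation under pentobarbital (65 mg/kg i.p.). Rats tested at baseline and 9 days post-surgery; those with allodynia dosed i.p. 100 mg/kg, vehicle 30% v/v PEG 400 in water. Acetone (100-200 µL) misted on midplantar affected paw; withdrawal duration recorded, three samples averaged, at least 3 min apart; n = 4.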

The subject of assay [13] is Rattus norvegicus. As to the kind of experiment: Anti-cold allodynia effect in Sprague-Dawley rat CCI model assessed as duration of paw withdrawal 100 mg/kg, ip after 2.5 hr. To be noted: route intraperitoneal. Format: functional. A digest of the protocol: as §4
In assay [14] the test system is Rattus norvegicus. The assay is described as follows: Anti-cold allodynia effect in Sprague-Dawley rat CCI model assessed as duration of paw withdrawal at 100 mg/kg, ip after 0.5 hr. Format: functional. To be noted: route intraperitoneal. In a few lines: as §4
For assay [15], the system named is Rattus norvegicus. The assay is described as follows: Anti-cold allodynia effect in Sprague-Dawley rat CCI model assessed as duration of paw withdrawal 100 mg/kg, ip after 1 hr. To be noted: route intraperitoneal. The assay is classed as functional. A digest of the protocol:
as §4

Assay [16] deals with Rattus norvegicus. The assay is described as follows: Anti-cold allodynia effect in Sprague-Dawley rat CCI model assessed as duration of paw withdrawal 100 mg/kg, ip after 1.5 hr. Format: functional. To be noted: route intraperitoneal. A digest of the protocol: as §4
The subject of assay [17] is Mus musculus. As to the kind of experiment: Anticonvulsant activity in Swiss Albino mouse at 100 mg/kg, ip after 4 hrs by scPIC test. Format: functional, organism-based. On the set-up: dose 100 mg/kg. In a few lines: as §1
Assay [18] relates to Rattus norvegicus. The assay is described as follows: Effect on spontaneous pain in Sprague-Dawley rat CCI model assessed as duration of paw withdrawal at 100 mg/kg, ip after 0.5 hr. To be noted: route intraperitoneal. The assay is classed as functional. In a few lines:
(§5)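 CCI rats (n = 4) dosed 100 mg/kg i.p. (vehicle 30% v/v PEG 400 in water). After 10 min acclimatization in a cage 5 cm above ground, cumulative time the ipsilateral paw was held off the floor over 5 min recorded, excluding locomotion lifts. Mean ± SEM; ANOVA/Bonferroni versus predrug.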

Assay [19] concerns Rattus norvegicus. As to the kind of experiment: Effect on spontaneous pain in Sprague-Dawley rat CCI model assessed as duration of paw withdrawal at 100 mg/kg, ip after 1 hr. The assay is classed as functional. To be noted: route intraperitoneal. A digest of the protocol: as §5
The test system of assay [20] is Rattus norvegicus. The assay is described as follows: Effect on spontaneous pain in Sprague-Dawley rat CCI model assessed as duration of paw withdrawal at 100 mg/kg, ip after 1.5 hrs. The assay is classed as functional. To be noted: route intraperitoneal. In a few lines: (§6)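 Unilateral CCI of sciatic nerve (Bennett and Xie) in Sprague-Dawley rats under i.p. pentobarbital sodium (65 mg/kg). Spontaneous pain is scored over 5 min after 10 min acclimatization, as cumulative time the ipsilateral paw is held off the floor. Paw lifts from locomotion or repositioning are excluded. Drug is given at 100 mg/kg i.p. with 30% v/v PEG 400 vehicle. Mean ± SEM, n = 4, compared with predrug by ANOVA/Bonferroni.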

Assay [21] has as its system Rattus norvegicus. As to the kind of experiment: Effect on spontaneous pain in Sprague-Dawley rat CCI model assessed as duration of paw withdrawal at 100 mg/kg, ip after 2 hrs. Format: functional. To be noted: route intraperitoneal. In a few lines: as §6
The subject of assay [22] is Rattus norvegicus. As to the kind of experiment: Effect on spontaneous pain in Sprague-Dawley rat CCI model assessed as duration of paw withdrawal at 100 mg/kg, ip after 2.5 hrs. Format: functional. To be noted: route intraperitoneal. A digest of the protocol:
as §6

For assay [23], the system named is Rattus norvegicus. As to the kind of experiment: Effect on spontaneous pain in Sprague-Dawley rat SNL model assessed as duration of paw withdrawal at 100 mg/kg, ip after 0.5 hr. Format: functional. To be noted: route intraperitoneal. A digest of the protocol: (§7)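 Rats underwent left L5 spinal nerve ligation (Kim and Chung) under i.p. pentobarbital (65 mg/kg). Spontaneous pain is recorded for 5 min after 10 min acclimatization, as cumulative duration the ipsilateral paw is lifted, excluding locomotor lifts. Dosing is 100 mg/kg i.p. in 30% v/v PEG 400/water, with testing at 0.5–2.5 h. Four rats, mean ± SEM versus predrug, one-way ANOVA with Bonferroni.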

The test system of assay [24] is Rattus norvegicus. As to the kind of experiment: Effect on spontaneous pain in Sprague-Dawley rat SNL model assessed as duration of paw withdrawal at 100 mg/kg, ip after 1 hr. The assay is classed as functional. To be noted: route intraperitoneal. In a few lines:
as §7

Assay [25] relates to Rattus norvegicus. The assay is described as follows: Effect on spontaneous pain in Sprague-Dawley rat SNL model assessed as duration of paw withdrawal at 100 mg/kg, ip after 1.5 hrs. The assay is classed as functional. To be noted: route intraperitoneal. A digest of the protocol:
as §7

The subject of assay [26] is Rattus norvegicus. The assay is described as follows: Effect on spontaneous pain in Sprague-Dawley rat SNL model assessed as duration of paw withdrawal at 100 mg/kg, ip after 2 hrs. To be noted: route intraperitoneal. The assay is classed as functional. In a few lines: as §7
Assay [27] has as its system Rattus norvegicus. The assay is described as follows: Effect on spontaneous pain in Sprague-Dawley rat SNL model assessed as duration of paw withdrawal at 100 mg/kg, ip after 2.5 hrs. The assay is classed as functional. To be noted: route intraperitoneal. A digest of the protocol:
as §7

For assay [28], the species on record is Rattus norvegicus. The assay is described as follows: Anti-dynamic allodynic effect in Sprague-Dawley rat CCI model assessed as latency to paw withdrawal after 0.5 hr. The assay is classed as functional. A digest of the protocol:
(§8)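 Rats with sciatic nerve chronic constriction injury (pentobarbital 65 mg/kg i.p. anaesthesia), baseline and day 9 testing, then drug per randomization table. After 10 min acclimatization, affected plantar surface stroked mildly with a cotton-bud; paw lift recorded. n = 4; retested 0.5-2.5 h post-dose.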

The species entered for assay [29] is Rattus norvegicus. The assay is described as follows: Anti-dynamic allodynic effect in Sprague-Dawley rat CCI model assessed as latency to paw withdrawal after 1 hr. The assay is classed as functional. In a few lines:
as §8

The species named for assay [30] is Rattus norvegicus. As to the kind of experiment: Anti-dynamic allodynic effect in Sprague-Dawley rat CCI model assessed as latency to paw withdrawal after 1.5 hr. Format: functional. In a few lines: as §8
The species entered for assay [31] is Rattus norvegicus. The assay is described as follows: Anti-dynamic allodynic effect in Sprague-Dawley rat CCI model assessed as latency to paw withdrawal after 2 hr. The assay is classed as functional. In a few lines:
as §8

For assay [32], the species on record is Rattus norvegicus. The assay is described as follows: Anti-dynamic allodynic effect in Sprague-Dawley rat CCI model assessed as latency to paw withdrawal after 2.5 hr. Format: functional. A digest of the protocol:
as §8

Turning to `O=C(O)CCCNC(=O)N/N=C/c1cccc([N+](=O)[O-])c1`, the result in the assay with Mus musculus [1], in the assay with Mus musculus [2], in the assay on Mus musculus [4], in the assay with Mus musculus [5], with Mus musculus [8] and in the assay on Mus musculus [9] was inactive. For the same molecule, the result in the assay on Mus musculus [3], in the assay with Mus musculus [6] and with Mus musculus [7] was Active. The Activity was 17.7 in the assay with Mus musculus [10]; 39.5 s in the assay on Rattus norvegicus [12]; 13.7 s in the assay with Rattus norvegicus [13]; 46.3 s in the assay with Rattus norvegicus [14]; 56.9 s in the assay with Rattus norvegicus [15]; 44.5 s in the assay with Rattus norvegicus [16]. Moreover, the inhibition in vivo at 100 mg/kg in the assay on Mus musculus [11] came to 90%.
Regarding `O=C(O)CCCNC(=O)NN=C(Cc1ccccc1)Cc1ccccc1`, the result in the assay on Mus musculus [1], in the assay on Mus musculus [2], in the assay with Mus musculus [3], in the assay with Mus musculus [8] and with Mus musculus [9] was inactive. Further, the outcome with Mus musculus [4], with Mus musculus [5] and in the assay on Mus musculus [17] was Active. Besides, the Activity with Mus musculus [10] worked out at 10.3; in the assay with Rattus norvegicus [18], 9.2 s; with Rattus norvegicus [19], 9.7 s; in the assay with Rattus norvegicus [20] it was 1.3 s; in the assay with Rattus norvegicus [21], 3.2 s; in the assay on Rattus norvegicus [12], 9.1 s. In addition, the Activity is 8.3 s in the assay on Rattus norvegicus [13]; 8.5 s with Rattus norvegicus [22]; 22.2 s with Rattus norvegicus [23]; 7.9 s in the assay on Rattus norvegicus [24]; 8.9 s in the assay with Rattus norvegicus [25]; 11.8 s with Rattus norvegicus [26]. For the same molecule, the Activity in the assay on Rattus norvegicus [27] worked out at 7.4 s; in the assay listed under Rattus norvegicus [28], 12 s; in the assay filed under Rattus norvegicus [29], 13.5 s; in the assay listed under Rattus norvegicus [30] it was 10.9 s; in the assay filed under Rattus norvegicus [31], 10.9 s; in the assay listed under Rattus norvegicus [32], 10.3 s. The Activity is 24.6 s with Rattus norvegicus [14], 11.6 s in the assay with Rattus norvegicus [15] and 10.4 s in the assay on Rattus norvegicus [16]. Moreover, the inhibition in vivo at 100 mg/kg in the assay with Mus musculus [11] was 94%.

For the origin of these results see ChEMBL document CHEMBL1139875, “Discovery of 4-aminobutyric acid derivatives possessing anticonvulsant and antinociceptive activities: a hybrid pharmacophore approach” (2007).
